This is an account of results in paper PMC5564211 (European journal of medicinal chemistry, 2017).

As a reminder, the IC50 is the concentration that gives 50% inhibition. A low value points to greater potency in that assay.

Data set [1] relates to α1-adrenoceptors. In words: [3H]prazosin binding displacement. Also on record: species or system mouse. The settings on record: [3H]prazosin displacement; for IC50: values as rounded in text. In outline:
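Competition binding against 1.5 nM [³H]prazosin in mouse hippocampal homogenate, with test compound added over a range of concentrations to build concentration–effect displacement curves. IC50 is derived by non-linear regression curve fitting. Each ligand's fitted curve is compared statistically with reference-ligand curves.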

Data set [2] concerns mouse. In words: Antidepressant-like activity assay. The settings on record: mice, TST, given alone without SSRI. The data set is classed as in vivo. In outline:
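Mice given test compound were scored for immobility time in the tail suspension test. A saline-treated group served as control. Groups were compared with saline by one-way ANOVA with Dunnett's post-hoc test, with significance set at P < 0.05.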

Data set [3] concerns mouse. The data set is described as follows: Locomotor activity assay. The data set is classed as in vivo. To be noted: mice; for effect on locomotion compared with the same dose of D-22: 1 mg/kg ip, one-way ANOVA, Dunnett's test.
Data set [4] concerns mouse. To be noted: mice, previously published studies; cited from earlier work.

Regarding `C[C@]12C[C@H](O)[C@H]3[C@@H](CCC4=CC(=O)CC[C@@]43C)[C@@H]1CC[C@@H]2C(=O)CO` [Corticosterone, corticosterone, reference compound], the inhibition at adrenoceptors result in data set [1] is on record as “weak inhibitor”.
`CCN1/C(=C/c2ccc3ccccc3[n+]2CC)C=Cc2ccccc21.[I-]` [D-22, decynium-22, reference compound]: in data set [2], the “independent antidepressant-like activity (reduction in immobility time)” value is “none of the analogues, including D-22, displayed antidepressant-like activity”. Moreover, the “effect on locomotor activity” value in data set [3] (0.1 mg/kg ip, p=0.44) is listed as “not at 0.1 mg/kg”; in data set [3] (1.0 mg/kg ip, cumulative beam breaks 60 to 120 minutes following injection) it was “completely suppressed locomotor activity”. In addition, in data set [4], the “effect on immobility time” value is reported as “without effect on immobility time unless paired with an SSRI”.
Take `CCOc1ccccc1OCCN[C@H](C)Cc1ccc(OC)c(S(N)(=O)=O)c1` [Tamsulosin, tamsulosin, reference compound]: the IC50 in data set [1] is ~2 nM.
In the case of `CN1/C(=C\c2cc[n+](C)c3ccccc23)C=Cc2ccccc21.O=C([O-])C(F)(F)F` [analogue 1, 1,1′-Dimethyl-2,4′-cyanine trifluoroacetate], the “independent antidepressant-like activity (reduction in immobility time)” value in data set [2] was “do not impart independent antidepressant-like activity”.
`CC(C)[n+]1ccc(/C=C2/C=Cc3ccccc3N2C)c2ccccc21.O=C([O-])C(F)(F)F` [analogue 2, 1-Methyl-1′-isopropyl-2,4′-cyanine trifluoroacetate]: in data set [1], the IC50 is ~1000 nM. Moreover, the “independent antidepressant-like activity (reduction in immobility time)” value in data set [2] is recorded as “do not impart independent antidepressant-like activity”.
As for `CCN1/C(=C/c2ccc3cc(Cl)ccc3[n+]2CC)C=Cc2ccccc21.[I-]` [analogue 6, (E)-6-Chloro-1-ethyl-2-((1-ethylquinolin-2(1H)-ylidene)methyl)quinolinium iodide], the IC50 in data set [1] came out at 500 nM. The “independent antidepressant-like activity (reduction in immobility time)” value in data set [2] was “impart independent antidepressant-like activity”. Also, the “effect on locomotion compared with the same dose of D-22” value in data set [3] is recorded as “affected locomotion significantly less than D-22”.
Compound “(E)-1-Ethyl-2-((1-ethylquinolin-2(1H)-ylidene)methyl)-6-fluoro-4a,8a-dihydro quinolinium iodide [analogue 5]” showed a half-maximal inhibitory concentration (IC50) in data set [1] of 300 nM. The “independent antidepressant-like activity (reduction in immobility time)” value in data set [2] is “impart independent antidepressant-like activity”.
Take “(E)-1-Ethyl-2-((1-ethylquinolin-2(1H)-ylidene)methyl)-6-iodo-4a,8a-dihydro-quinolinium iodide [analogue 7]”: in data set [1], the half-inhibitory concentration (IC50) turned out to be 700 nM. Further, in data set [2], the “independent antidepressant-like activity (reduction in immobility time)” value was “do not impart independent antidepressant-like activity”. Further, in data set [3], the “effect on locomotion compared with the same dose of D-22” value is on record as “affected locomotion significantly less than D-22”.
